pEC50, pKi: −log10 of the molar value. Active and inactive are the calls of the source. The rule behind the calls is not given here. Where a SMILES comes first, the peptide text is derived from it.
Experiments:
[1] = target: T1, Kappa-type opioid receptor (Homo sapiens, UniProt P41145); test: Agonist activity at human recombinant KOR expressed in CHO cells at 1 uM by calcium mobilization assay; type: functional, cell-based
[2] = target: Mu-type opioid receptor (Rattus norvegicus, UniProt P33535); test: Displacement of [3H]DAMGO from MOR in Wistar rat brain homogenate by scintillation counting analysis; type: tissue-based
Sequence of Mu-type opioid receptor (Rattus norvegicus, UniProt P33535) (P33535 whole entry): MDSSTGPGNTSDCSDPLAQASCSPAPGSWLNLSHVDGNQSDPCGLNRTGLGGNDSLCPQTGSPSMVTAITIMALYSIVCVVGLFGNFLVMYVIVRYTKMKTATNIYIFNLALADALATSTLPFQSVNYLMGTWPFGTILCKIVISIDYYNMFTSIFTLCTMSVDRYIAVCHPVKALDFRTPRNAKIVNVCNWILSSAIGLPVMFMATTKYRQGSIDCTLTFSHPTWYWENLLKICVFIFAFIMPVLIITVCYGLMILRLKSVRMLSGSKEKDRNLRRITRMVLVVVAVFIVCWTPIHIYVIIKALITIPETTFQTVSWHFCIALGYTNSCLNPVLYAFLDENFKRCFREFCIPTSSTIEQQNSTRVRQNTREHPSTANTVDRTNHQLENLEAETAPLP
Outline: (§1)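 Competitive radioligand displacement in brain homogenates from adult male Wistar rats: [3H]DAMGO for MOR, [3H][Ile5,6]deltorphin-2 for DOR. IC50 read from logarithmic dose–displacement curves and converted to Ki. Three independent experiments, each in duplicate.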

[3] = target: Kappa-type opioid receptor (Cavia porcellus, UniProt P41144); test: Displacement of [3H]nor-BNI from KOR in Dunkin Hartley guinea pig brain homogenate by scintillation counting analysis; type: tissue-based
Sequence of Kappa-type opioid receptor (Cavia porcellus, UniProt P41144) (P41144 whole entry): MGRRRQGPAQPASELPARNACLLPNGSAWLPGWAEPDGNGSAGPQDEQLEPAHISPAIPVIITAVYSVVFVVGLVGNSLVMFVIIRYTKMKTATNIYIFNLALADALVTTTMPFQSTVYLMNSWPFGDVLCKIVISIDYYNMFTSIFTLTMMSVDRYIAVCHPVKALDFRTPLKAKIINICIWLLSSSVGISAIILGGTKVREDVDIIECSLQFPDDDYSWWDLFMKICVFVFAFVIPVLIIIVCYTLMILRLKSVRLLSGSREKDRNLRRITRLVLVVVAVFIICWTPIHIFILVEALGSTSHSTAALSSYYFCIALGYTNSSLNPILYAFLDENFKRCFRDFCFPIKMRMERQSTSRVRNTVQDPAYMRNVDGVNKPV
Outline: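 KOR affinity measured by competitive displacement of [3H]nor-BNI in guinea pig brain membranes. IC50 taken from logarithmic dose–displacement curves and converted to Ki. Three independent experiments run in duplicate.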

[4] = target: T2, Mu-type opioid receptor (Homo sapiens, UniProt P35372); test: Agonist activity at human recombinant MOR expressed in CHO cells at 1 uM by calcium mobilization assay; type: functional, cell-based
T2 sequence (P35372 whole entry): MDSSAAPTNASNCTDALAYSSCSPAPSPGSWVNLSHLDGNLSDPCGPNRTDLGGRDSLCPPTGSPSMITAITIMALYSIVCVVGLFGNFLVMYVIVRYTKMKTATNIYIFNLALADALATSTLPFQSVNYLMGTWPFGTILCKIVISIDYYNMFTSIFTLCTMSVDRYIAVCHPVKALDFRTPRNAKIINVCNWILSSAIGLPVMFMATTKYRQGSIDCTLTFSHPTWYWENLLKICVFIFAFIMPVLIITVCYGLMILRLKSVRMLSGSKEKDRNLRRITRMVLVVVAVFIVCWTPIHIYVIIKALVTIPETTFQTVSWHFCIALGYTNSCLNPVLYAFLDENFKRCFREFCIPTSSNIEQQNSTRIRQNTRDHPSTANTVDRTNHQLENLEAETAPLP

[5] = target: Delta-type opioid receptor (Rattus norvegicus, UniProt P33533); test: Displacement of [3H][Ile5,6]deltorphin-2 from DOR in Wistar rat brain homogenate by scintillation counting analysis; type: tissue-based; outline: as §1
Sequence of Delta-type opioid receptor (P33533 whole entry): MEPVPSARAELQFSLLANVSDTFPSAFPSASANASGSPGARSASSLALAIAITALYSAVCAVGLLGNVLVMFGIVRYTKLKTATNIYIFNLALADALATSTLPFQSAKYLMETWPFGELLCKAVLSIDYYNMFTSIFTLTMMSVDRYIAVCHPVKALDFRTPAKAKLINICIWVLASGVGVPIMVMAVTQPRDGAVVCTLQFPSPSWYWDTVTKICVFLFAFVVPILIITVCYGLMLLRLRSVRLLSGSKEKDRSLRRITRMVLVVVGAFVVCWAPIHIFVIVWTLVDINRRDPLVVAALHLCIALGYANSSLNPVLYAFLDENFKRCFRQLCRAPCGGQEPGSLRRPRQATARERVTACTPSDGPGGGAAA

[6] = target: Delta-type opioid receptor (Homo sapiens) (UniProt P41143); test: Agonist activity at human recombinant DOR expressed in CHO cells at 1 uM by calcium mobilization assay; type: functional, cell-based
Sequence of Delta-type opioid receptor (Homo sapiens) (P41143 whole entry): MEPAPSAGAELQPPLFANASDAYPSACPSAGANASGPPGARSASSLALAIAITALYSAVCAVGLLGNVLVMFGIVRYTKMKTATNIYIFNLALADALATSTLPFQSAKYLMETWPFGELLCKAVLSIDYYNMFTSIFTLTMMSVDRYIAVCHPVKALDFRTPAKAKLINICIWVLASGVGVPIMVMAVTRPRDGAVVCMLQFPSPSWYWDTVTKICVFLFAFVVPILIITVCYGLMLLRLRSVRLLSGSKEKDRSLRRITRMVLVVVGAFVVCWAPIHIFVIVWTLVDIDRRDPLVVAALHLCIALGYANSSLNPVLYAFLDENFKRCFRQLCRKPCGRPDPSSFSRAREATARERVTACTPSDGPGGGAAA

[7] = Retention time of compound by RP-HPLC analysis; type: physicochemical
Outline: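 Solvent A was 0.1% TFA in water and B was 80% acetonitrile with 0.1% TFA. Linear gradient of 0–100% B over 50 min at 1 ml/min.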

[8] = target: T1, Kappa-type opioid receptor; test: Intrinsic activity at human recombinant KOR expressed in CHO cells at 1 uM by calcium mobilization assay relative to dynorphin A; type: functional, cell-based
[9] = target: T2, Mu-type opioid receptor; test: Agonist activity at human recombinant MOR expressed in CHO cells by calcium mobilization assay; type: functional, cell-based
[10] = target: T1, Kappa-type opioid receptor; test: Agonist activity at human recombinant KOR expressed in CHO cells by calcium mobilization assay; type: functional, cell-based
Outline: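 CHO cells stably co-expressing human recombinant KOR and the C-terminally modified chimeric G protein Gαqi5. Calcium mobilization read-out. Concentration–response curves fitted with a sigmoidal equation that includes baseline, Emax and Hill coefficient. Potency reported as pEC50, the negative log molar concentration giving 50% of the maximal effect. Efficacy reported as intrinsic activity, the ligand Emax relative to the standard agonist Emax.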

T1 sequence (P41145 whole entry): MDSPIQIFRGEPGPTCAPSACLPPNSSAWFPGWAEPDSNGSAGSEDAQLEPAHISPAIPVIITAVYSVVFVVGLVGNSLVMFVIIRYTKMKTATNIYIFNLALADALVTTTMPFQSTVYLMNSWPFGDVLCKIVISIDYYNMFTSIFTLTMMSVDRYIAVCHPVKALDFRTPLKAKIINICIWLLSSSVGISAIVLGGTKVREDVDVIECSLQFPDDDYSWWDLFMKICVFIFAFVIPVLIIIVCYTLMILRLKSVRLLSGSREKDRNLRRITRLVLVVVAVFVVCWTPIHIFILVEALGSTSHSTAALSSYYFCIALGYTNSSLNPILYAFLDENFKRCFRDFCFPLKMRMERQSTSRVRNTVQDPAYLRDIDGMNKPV

Row | SMILES | Activity [1] | pKi [2] | pKi [3] | Activity [4] | pKi [5] | Activity [6] | Retention_time [7] | Intrinsic activity [8] | pEC50 [9] | pEC50 [10]
1 | CC1(C)SSC(C)(C)[C@@H](NC(=O)[C@@H](N)Cc2ccc(O)cc2)C(=O)NCC(=O)N[C@@H](Cc2ccccc2)C(=O)N[C@H]1C(=O)O | inactive | – | – | – | – | – | – | – | – | –
2 | NC(=O)[C@@H]1CCCN1C(=O)[C@H](Cc1ccccc1)NC(=O)[C@H]1CC(F)(F)CN1C(=O)[C@@H](N)Cc1ccc(O)cc1 | inactive | < 6.00 | < 6.00 | inactive | < 6.00 | inactive | 14.1 min | – | – | –
3 | NC(=O)[C@H]1CC(F)(F)CN1C(=O)[C@H](Cc1ccccc1)NC(=O)[C@@H]1CC(F)(F)CN1C(=O)[C@@H](N)Cc1ccc(O)cc1 | – | 9.43 | 6.41 | – | < 6.00 | inactive | 14.99 min | 0.84 | 8.33 | 6.09
4 | C[C@H](NC(=O)[C@@H](N)Cc1ccc(O)cc1)C(=O)N[C@@H](Cc1ccccc1)C(=O)NCC(=O)N[C@@H](Cc1ccc(O)cc1)C(=O)N1CCC[C@H]1C(=O)N[C@@H](CO)C(N)=O | inactive | – | – | – | – | – | – | – | – | –
5 | NC(=O)[C@@H]1CCCN1C(=O)[C@H](Cc1ccccc1)NC(=O)[C@@H]1CCCN1C(=O)[C@@H](N)Cc1ccc(O)cc1 [MORPHICEPTIN] (H-YPFP-NH2) | inactive | 7.44 | < 6.00 | – | < 6.00 | inactive | – | – | 6.13 | –
6 | NC(=O)[C@H]1CC(F)(F)CN1C(=O)[C@H](Cc1ccccc1)NC(=O)[C@@H]1CCCN1C(=O)[C@@H](N)Cc1ccc(O)cc1 | – | 7.88 | < 6.00 | – | < 6.00 | inactive | 14.22 min | – | 7.69 | –
7 | NC(=O)[C@@H]1CC(F)(F)CN1C(=O)[C@H](Cc1ccccc1)NC(=O)[C@@H]1CC(F)(F)CN1C(=O)[C@@H](N)Cc1ccc(O)cc1 | inactive | 6.98 | < 6.00 | – | < 6.00 | inactive | 14.56 min | – | 6.40 | –

Reference: ChEMBL document CHEMBL3763121, “Synthesis, biological evaluation and structural analysis of novel peripherally active morphiceptin analogs” (Bioorg Med Chem, 2016)
